Assay results published in ChEMBL document CHEMBL3272161, “Synthesis of prostaglandin synthetase substrate analogues. 2. (8Z,11Z,14Z)-15-Methyl-8,11,14-eicosatrienoic acid” (J Med Chem, 1977).
Active and inactive are the calls of the source. The calls are words filed in the database; no cut-off is given here.

Key:
Ovis aries [1] = species on record: Ovis aries; experiment: Activity at cyclooxygenase in sheep seminal vesicles assessed as oxygen consumption in presence of hematin
Summary of the method: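 Cyclooxygenase purified from seminal vesicles was supplemented with 0.5 uM hematin. Fatty acid came from a 9 mM heptane stock, dried under N2 just before use and resuspended in 0.1 M Tris-Cl pH 8.5 with 0.67 mM phenol. O2 uptake was read by oxygen electrode in 3-mL chambers. Arachidonic acid was run alongside as control substrate.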

[2] = target: seed linoleate 13S-lipoxygenase-1 (Glycine max) (UniProt P08170); experiment: Activity at soybean lipoxygenase assessed as oxygen consumption
Homo sapiens = species on record: Homo sapiens; experiment: Activity at prostaglandin synthetase in ADP-induced human platelet rich plasma assessed as malondialdehyde formation up to 5 mM by spectrophotometric analysis
Summary of the method: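 After ADP aggregation, PRP (compound salts added 2 min pre-ADP) was held a further 27 min at 37 °C unstirred. Samples were quenched in 20% trichloroacetic acid/0.6 M HCl and centrifuged. Supernatant was heated 15 min in boiling water with 0.12 M thiobarbiturate (Tris, pH 7.0), then read at A533. MDA = PRP minus PPP signal; recovery was 75-80%.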

Platelet = experiment: Antiplatelet activity against human platelet rich plasma assessed as inhibition of ADP-induced platelet aggregation up to 5 mM incubated for 2 mins prior to ADP-challenge; assay type: functional
Summary of the method: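 PRP came from citrated venous blood of aspirin-free human volunteers (200g, 20 min, RT), at 4-6 x 10^8 platelets/mL, with PPP as blank. Compound sodium salts, 50 mM in 0.1 M Na2CO3, were added as 0.01-0.05 mL to 0.5 mL of stirred PRP at 37 °C, 2 min before ADP. Aggregation was induced by 0.01 mL of 1 mM ADP and followed 2-3 min by aggregometer.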

Ovis aries [3] = species on record: Ovis aries; experiment: Irreversible inactivation of cyclooxygenase-mediated cyclooxygenation of arachidonic acid in sheep seminal vesicles up to 12 mins
Summary of the method: (§1)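 Cyclooxygenase O2-electrode assay was run with 0.5 uM hematin in Tris-Cl pH 8.5 with 0.67 mM phenol. Inhibitor was preincubated with enzyme for progressively longer periods, up to 12 min. Degree of inhibition was compared across preincubation times to test for irreversible inactivation.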

[4] = Competitive inhibition of cyclooxygenase-mediated cyclooxygenation of arachidonic acid in sheep seminal vesicles by Dixon plot analysis; set-up: species or system Ovis aries
Summary of the method: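 Seminal vesicle cyclooxygenase was used with 0.5 uM hematin in 0.1 M Tris-Cl pH 8.5 containing 0.67 mM phenol. Activity was followed as O2 consumption by oxygen electrode in 3-mL chambers, with arachidonic acid as substrate. Ki was derived by Dixon graphical method from eight assays.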

Ovis aries [5] = species on record: Ovis aries; experiment: Reversible inhibition of cyclooxygenase in sheep seminal vesicles; summary of the method: as §1

Compound | Activity (Ovis aries [1]) | Activity [2] | Activity (Homo sapiens) | inhibition (Platelet) | Activity (Ovis aries [3]) | Ki [4] | inhibition (Ovis aries [5])
CCCCC/C=C\C/C=C\C/C=C\C/C=C\CCCC(=O)O | Active | – | – | – | – | – | –
CCCCC/C(C)=C\C/C=C\C/C=C\CCCCCCC(=O)O | inactive | Active | inactive | Active | inactive | 2000 nM | Active
CCCCC/C=C\C/C=C\C/C=C\CCCCCCC(=O)O | – | – | Active | Active | – | – | –
